Assay results taken from ChEMBL document CHEMBL1142417, “Studies on quinones. Part 43: Synthesis and cytotoxic evaluation of polyoxyethylene-containing 1,4-naphthoquinones” (Bioorg Med Chem, 2008).

Assays:
MRC5 = test: Cytotoxicity against human MRC5 cells after 72 hrs by MTT assay; format: cell-based; conditions: MRC5, 72 h
Summary of the method: (§1)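 Cells seeded at 50,000 cells/mL and treated one day later for 3 days with compound at 0 up to 100 µM, with DMSO at 1% final. Untreated cells served as controls. Growth was read by MTT reduction, in sextuplicate. IC50 is the concentration giving 50% growth reduction. Media: AGS in Ham F-12; MRC-5, SK-MES-1 and J82 in MEM; all with 10% FBS at 37 °C and 5% CO2.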

AGS = test: Antitumor against human AGS cells after 72 hrs by MTT assay; format: functional, cell-based; summary of the method: as §1
SK-MES-1 = test: Antitumor against human SK-MES1 cells after 72 hrs by MTT assay; format: functional, cell-based; conditions: SK-MES-1, 72 h; summary of the method: as §1
J82 = test: Antitumor against human J82 cells after 72 hrs by MTT assay; format: functional, cell-based; conditions: J82, 72 h; summary of the method: as §1
HL-60 = test: Antitumor against human HL60 cells after 72 hrs by MTT assay; format: functional, cell-based; conditions: HL-60, 72 h
Summary of the method: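 HL-60 leukemia cells kept in RPMI with 1 mM pyruvate and 10% heat-inactivated FBS at 37 °C and 5% CO2. They were plated at 50,000 cells/mL and exposed from day 1 for 3 days to compound at 0 up to 100 µM, with DMSO at 1% final. Untreated cells served as controls. Readout was MTT reduction in sextuplicate. IC50 is 50% growth reduction.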

Row | Compound | IC50 (AGS) [µM] | IC50 (SK-MES-1) [µM] | IC50 (HL-60) [nM] | IC50 (MRC5) [µM] | IC50 (J82) [µM]
1 | O=C1C(Cl)=C(OCCOCCOCCOCCOC2=C(Cl)C(=O)c3ccccc3C2=O)C(=O)c2ccccc21 | 54.8 | 12.2 | 89500 | 55.8 | 33.9
2 | O=C1C(Cl)=C(OCCOCCOC2=C(Cl)C(=O)c3ccccc3C2=O)C(=O)c2ccccc21 | 11 | 16.1 | 1900 | 7.3 | 26.6
3 | COCCOC1=C(Cl)C(=O)c2ccccc2C1=O | 9.9 | 16.7 | 1700 | 3.5 | 19.4
4 | COC1=C(Cl)C(=O)c2ccccc2C1=O | 9.1 | 11.5 | 1800 | 3.5 | 10.1
5 | O=C1C(Cl)=C(OCCOCCOCCOC2=C(Cl)C(=O)c3ccccc3C2=O)C(=O)c2ccccc21 | 5.2 | 7.1 | 1300 | 4 | 8.6

The next lines start with results.

Row | IC50 (AGS) [µM] | IC50 (SK-MES-1) [µM] | IC50 (HL-60) [nM] | Compound | IC50 (MRC5) [µM] | IC50 (J82) [µM]
6 | 9.1 | 5.3 | 8900 | COC1=C(OC)C(=O)c2ccccc2C1=O | 7.2 | 16.1
7 | 63.2 | 16.4 | 21400 | O=C1C2=C(OCCOCCO2)C(=O)c2ccccc21 | 95.2 | 39.6
8 | 17.5 | 7.9 | 2600 | O=C1C2=C(OCCOCCOCCO2)C(=O)c2ccccc21 | 10.1 | 19.8
9 | 19.5 | 8.3 | 20100 | O=C1C2=C(OCCO2)C(=O)c2ccccc21 | 22.9 | 22.3
10 | 0.36 | 2.5 | 800 | COc1cc([C@@H]2c3cc4c(cc3[C@@H](O[C@@H]3O[C@@H]5CO[C@@H](C)O[C@H]5[C@H](O)[C@H]3O)[C@H]3COC(=O)[C@H]23)OCO4)cc(OC)c1O [ETOPOSIDE] | 3.9 | 2.8
